ChEMBL document CHEMBL4513216, “Probing the Open Global Health Chemical Diversity Library for Multistage-Active Starting Points for Next-Generation Antimalarials” (ACS Infect Dis, 2020)

Assay: Toxicity liver stage against HepG2, at 10uM
Assay type: cell-based
Design: test concentration 10 uM, cell line HepG2-A16-CD81EGFP
Details: human, HepG2-A16-CD81EGFP cells; read-out: INHIBITION
Outline: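 Uninfected HepG2-A16-CD81EGFP cells, 3 × 10^3 per well, 1536-well, plated on prespotted compound at 10 μM final, parasite-free screening media added to match infected plates; puromycin 10 μM positive, DMSO 0.5% negative; run in parallel with 48 h PbLuc assay at 37 °C, 5% CO2; viability by CellTiter-Glo luminescence, normalized to controls.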

Row | SMILES | cytotoxicity at 10 µM [%]
1 | CC(C)COC(C)C(=O)NCCNS(C)(=O)=O (stereo unspecified) | -5.26
2 | O=C(CSc1nncs1)N1CCN(Cc2ccc(Cl)s2)CC1 | -4.14
3 | Fc1ccc2[nH]c(CO[C@H]3CN(CC4CC4)C[C@H]3F)nc2c1 | -2.74
4 | CN(C)C(=O)c1cc2ncc(C(=O)NC3CC3)cc2n1C | -0.931
5 | N#CCCN(CC1CCCO1)C(=O)c1ccc2nonc2c1 (stereo unspecified) | 1.35
6 | CC[S+](CC)[c-]1c(=O)[nH]c(=O)n(Cc2ccc(F)cc2)c1=O | 4.12
7 | CCOCCSc1nnc(-c2cn(CC)nc2OCC)n1C | -3.81
8 | O=C1CCC2(CCCN(C(=O)Cc3ccccc3)C2)N1 (stereo unspecified) | 8.18
9 | O=C(NC1CC1)N1C[C@H]2CN(c3ccccc3)C(=O)[C@H]2C1 | -1.13
10 | Cc1nc(-c2cc(C(=O)NCC(C)(C)CO)c3ccccn23)cs1 | 6.1
11 | COc1cc(N2C[C@@H]3COC[C@]3(C(=O)NCc3ccccn3)C2)ncn1 | 7.55
12 | CC(C)N(C)Cc1noc2c1CN(C(=O)c1cnccn1)CC2 | 4.44
13 | Cc1cc(CN2C[C@H]3CCC[C@@]3(COCC(=O)N3CCCC3)C2)no1 | 8.31
14 | CN(C)Cc1cc(=O)n2c(n1)CN(CC1CC1)CCC2 | 5.71
15 | CCO[C@@H]1CC[C@H]2[C@H]1OCCN2S(=O)(=O)C1CC1 | 5.64
16 | CC(C)NC(=O)N1CCN(C(=O)C2CCOCC2)CC2(CNC(=O)C2)C1 (stereo unspecified) | 0.748
17 | CS(=O)(=O)N1Cc2nccn2CC(CN2CCCC2=O)C1 (stereo unspecified) | 5.8
18 | Cc1ccc(Cn2c(=O)[nH]c3csnc3c2=O)cc1 | 2.93
19 | O=C(NCCN1CCNCC1)c1c(O)c2ccccc2[nH]c1=O | 21
20 | CN1CC(Oc2ccccc2)=NC(SCC(=O)c2ccccc2)=N1 | -6.17
21 | Cc1nc(N2CCCCC2)ncc1-c1cc(O)[nH]n1 | 2.76
22 | COc1ccc2c(c1)CC(C1CCOCC1)N(C(=O)c1ccn(C)n1)C2 (stereo unspecified) | 1.78
23 | CC(C)c1cc(C(=O)N2CCC3(CCc4ccccc4C(=O)N3)C2)no1 (stereo unspecified) | 6.83

Row | SMILES | cytotoxicity at 10 µM [%]
24 | CCc1nccn1CCC(=O)N1CCCC1c1cncc(NC)n1 (stereo unspecified) | 3.53
25 | O=c1[nH]cc(N2CCCCC2)c(=O)[nH]1 | 5.55
26 | Cc1ccsc1CN(CCCN(C)C)Cc1ccccn1 | -4.11
27 | CC1COCCN1C(=O)c1ccc(=O)n(Cc2ccccc2)n1 (stereo unspecified) | -1.19
28 | CCOc1ccc(NC(=O)NC2CCc3[nH]ncc3C2)cn1 (stereo unspecified) | 3.95
29 | FC(F)(F)c1nc(NC2CCc3ncnn3C2)c2ccccc2n1 (stereo unspecified) | -2.99
30 | Cc1nn(C)c2ncc(C(=O)N3CCNC(=O)C3)cc12 | -6.62
31 | Cc1ccc(S(=O)(=O)Nc2cccnc2O)cc1C | 3.33
32 | COc1cccc(CNC(=O)CCOc2ccccc2C)c1 | -1.2
33 | CC(Cc1ccsc1)NC(=O)c1cc(N2CCNC2=O)ccc1F (stereo unspecified) | -4.62
34 | CCNc1cc2c(nn1)CCN(C(=O)Cc1ccc3c(c1)CCO3)C2 | 1.42
35 | COCc1cccc(C(=O)N2CCCC2)c1 | -1.7
36 | O=C(c1ccc(SC(F)F)cc1)N1CCOCC1c1ncon1 (stereo unspecified) | 4.79
37 | Cc1nnc(NC(=O)NCC(C)N2CCOCC2)s1 (stereo unspecified) | -10.6
38 | CCN(c1ccc(C(=O)Nc2c(C)nn(C(C)C)c2C)cc1)C(C)C | -2.92
39 | CN1CC(Nc2nc3c(cnn3-c3ccccc3)c(=O)[nH]2)CCC1=O (stereo unspecified) | -2.75
40 | CCC(=O)N1CCCN(Cc2cc(F)cc(Br)c2)CC1 | 10.3
41 | NC(=O)C1=NC2=NS(=O)(=O)c3ccccc3N2N1Cc1ccc(Br)cc1 | 8.34
42 | CC(=O)c1csc(-c2csc(Cn3ccc(=O)[nH]c3=O)n2)c1 | 5.39
43 | CCC(=O)NC1CCCN(Cn2nc(C(C)(C)C)ccc2=O)C1 (stereo unspecified) | -1.69
44 | CCc1nnc(C(C)N2CCc3cncnc3C2)o1 (stereo unspecified) | 7.49
45 | CCC(C)CS(=O)(=O)NC(=O)C1CC1 (stereo unspecified) | -4.69
46 | Cc1cccc(C2(CNC(=O)C(C)S(C)(=O)=O)CCCC2)c1 (stereo unspecified) | -2.76

Row | SMILES | cytotoxicity at 10 µM [%]
47 | Cc1noc(C)c1CN(C)C(=O)C1(NS(C)(=O)=O)CCCCC1 | -11.3
48 | Cc1nnc(SCCC(=O)N(C)Cc2ccc(F)cc2F)[nH]1 | 5.21
49 | Cc1csc(CNC(=O)NCC2(c3ccc4c(c3)OCO4)CC2)n1 | 0.0902
50 | Cc1cc(CN2CCN(c3ccnc(-c4ccccc4)n3)CC2)no1 | -8.92
51 | CCC(=O)N1CCC(NC(=O)c2cccc(-n3ccnc3)c2)C1 (stereo unspecified) | 8.96
52 | Cc1cc(CNC(=O)N2CCc3ccccc3C2CO)c(C)o1 (stereo unspecified) | 7.44
53 | O=C(NCCN1CCOCC1)NCc1ncc(-c2ccccc2)o1 | 1.26
54 | COc1cc(CNC(=O)NCCCF)cc(Br)c1OC | 11.4
55 | CCn1cc(C(=O)NC2CCN(S(C)(=O)=O)CC2)c2ccccc21 | 0.95
56 | Cn1cc(NC(=O)Cn2c(CS(C)(=O)=O)nc3ccccc32)cn1 | 1.31
57 | COc1ccc(C2CCCN2C(=O)CCNc2ncccn2)cc1 (stereo unspecified) | -13.9
58 | O=C(C1CCOC1)N1CCC2(CC1)Cc1ccccc1CNC2=O (stereo unspecified) | -113
59 | O=C(c1ccco1)N1C[C@H]2CN(Cc3cccc(F)c3)C(=O)[C@H]2C1 | -78.2
60 | CCc1csc(CNC2CCN(c3ccc(C)cc3)CC2)n1 | -10.8
61 | CC(C)CCN1CC2(CCN(C(=O)C3(C)CCCCO3)CC2)OC1=O (stereo unspecified) | -14.4
62 | O=C(c1ccc2c(c1)OCO2)N1CCCC(Nc2ccc(F)cc2)C1 (stereo unspecified) | -5.05
63 | CC(C)CC(=O)N1CCc2ccc(S(=O)(=O)N3CCN(C)CC3)cc2C1 | -15.3
64 | CCNc1ncc(C(=O)NC2CCOCC2)cn1 | 4.37
65 | CCCS(=O)(=O)NCc1cccnc1Oc1ccc(C)nc1 | -1.15
66 | O=C(NCCn1cc(Cl)cn1)C1CCN(C(=O)C2CC2)CC1 | -50.5
67 | NC1CCN(S(=O)(=O)c2ccc(C(=O)N3CCSCC3)cc2)C1 (stereo unspecified) | 7.1
68 | CN(CC1COc2ccccc2O1)C(=O)c1ccc(-c2cn[nH]c2)nc1 (stereo unspecified) | 5.37
69 | Cn1nnnc1SCCNC(=O)c1c[nH]nc1C1CCCCC1 | -0.863

Row | SMILES | cytotoxicity at 10 µM [%]
70 | CN(CC1(CO)CCCC1)[C@@H]1c2ccccc2C2(CCNCC2)[C@H]1O | 1.44
71 | N[C@H]1CN(S(=O)(=O)c2cccnc2)C[C@@H]1C1CC1 | 7.28
72 | COCCc1noc(CN(C)C(=O)C(C)N2CCc3ccccc3C2)n1 (stereo unspecified) | -0.262
73 | Cc1cc(C)cc(N2CCN(Cc3cccc(CCN)c3)CC2=O)c1 | 3.32
74 | Cc1cnc(NCc2ccncc2)nc1-c1cnn(C)c1 | 15.4
75 | Cc1cnccc1-n1nc(C(C)C)nc1CCN(C)S(C)(=O)=O | -4.05
76 | CCn1c(N)nc2cc(C(=O)NCc3ccccc3Cl)cnc21 | -14.1
77 | Fc1ccccc1C1NCCc2cc3c(cc21)OCCO3 (stereo unspecified) | -10.2
78 | Cc1cnn(CC2CCCN2Cc2nnc(C3CC3)o2)c1 (stereo unspecified) | -21.7
79 | COc1c(CNCc2cccc(Cn3cccn3)c2)c(C)nn1C | 1.33
80 | CC(C(=O)NCc1ccc(N2CCN(C)CC2)nc1)n1cccn1 (stereo unspecified) | -9.51
81 | CCOc1ccc(C#N)cc1NCC(=O)NC(=O)NC | -8.35
82 | O=C(c1ccc(-n2ccnc2)cc1)N1CCCC(n2ccnc2)C1 (stereo unspecified) | -21.1
83 | CCN(CC1CCCO1)C(=O)Nc1cc(C(N)=O)ccc1OC (stereo unspecified) | -7.33
84 | Cc1cc(CN2CCOC(CNc3cccnn3)C2)on1 (stereo unspecified) | -13.8
85 | Cc1csc(N2CCN(C(=O)c3ccc(C)s3)CC2)n1 | -24.3
86 | Cc1cc(C)n(CC2CCCN2C(=O)Cc2c(C)nc(C)[nH]c2=O)n1 (stereo unspecified) | -12.8
87 | CCc1nc(C)c(C(=O)NCCNc2ncccc2C#N)s1 | -8.54
88 | NC(=O)c1cc(C2CCCN(C(=O)CCc3cscn3)C2)n[nH]1 (stereo unspecified) | -7.59
89 | c1ccc(-n2ncc(CNC3CCc4ncnn4C3)n2)cc1 (stereo unspecified) | -3.38
90 | Cc1ccccc1OCCC(=O)N1CCCC(n2cncn2)C1 (stereo unspecified) | -17.6
91 | CCn1ccnc1CNCC1CCN(CC(O)c2ccccc2)CC1 (stereo unspecified) | -12.8
92 | Cc1cnc(CN2CCOC(CNc3cccnn3)C2)cn1 (stereo unspecified) | -5.15

Row | SMILES | cytotoxicity at 10 µM [%]
93 | Cc1cc(C(=O)N2CCN(C)CC2)nn1CC(=O)NCc1ccccn1 | -3.58
94 | O=C1CCC2(CCC(NCc3ccoc3)CC2)N1 (stereo unspecified) | 1.14
95 | OC(CNCc1ccccc1C(F)(F)F)c1ccccc1 (stereo unspecified) | -4.63
96 | CN1CCCN(C(=O)c2nc3c(o2)CN(C(=O)c2cccnc2)C3)CC1 | 2.75
97 | COc1ccc(CN2C[C@@H]3CCCO[C@@H]3[C@H](NS(C)(=O)=O)C2)cc1 | -2.83
98 | c1cc(CN2CC[C@H]3CO[C@H](CN4CCOCC4)[C@H]3C2)cs1 | 4.91
99 | Fc1cccc(-c2nnn3c2COC(CNCc2cccs2)C3)c1 (stereo unspecified) | 1.07
100 | COc1ccc(CCNCc2c(C)nn(C)c2N(C)C)cc1OC | -11.3
101 | COCC(=O)N1CCc2ccc(=O)n(Cc3csc(C)n3)c2CC1 | 8.19
102 | COCC1CN(Cc2ccoc2)Cc2nn(CC3CC3)cc21 (stereo unspecified) | -2.24
103 | Cn1cc(C(=O)N2CC[C@@H]3[C@@H]2CCN3c2ncc(F)cn2)cn1 | 13.8
104 | Cc1noc(C)c1CN1CCC2(COCc3cnc(N(C)C)nc32)C1 (stereo unspecified) | 9.93
105 | Cc1ccsc1C(=O)N1C[C@@H]2CN(Cc3ccoc3)CCO[C@@H]2C1 | -1.19
106 | CN1CCN(C2COC3(CCN(Cc4cccs4)CC3)C2)CC1 (stereo unspecified) | -84.5
107 | CCOc1ncnc2c1CCN(Cc1csc(C)n1)CC2 | -68.1
108 | CC(=O)N1CCCC1c1nnn2cc(Nc3ccccc3)ccc12 (stereo unspecified) | 12.2
109 | CC(C)CCN1CCc2[nH]nc(C(=O)N3CCCC3C)c2C1 (stereo unspecified) | 4.32
110 | O=C(CCc1ccccc1)NC1CCC2(CCC(=O)N2)CC1 (stereo unspecified) | 1.35
111 | CCN1C[C@@H]2C[C@H](C(=O)Nc3ccccc3)[C@H](C1)O2 | -76.4
